The source made the active and inactive calls. No cut-off for these calls is given here.
Legend:
[1] = Metabolic stability in rat liver microsomes assessed as compound remaining at 2 uM incubated for 30 mins; assay type: ADME, Microsome; conditions: read-out: Stabilty
Method in brief: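 Compound at 2 μM was incubated with rat liver microsomes at 37 °C for 30 min. The read-out is % of compound remaining.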

Influenza A virus [2] = experiment: Antiviral activity against Influenza A virus (A/WSN/1933(H1N1)) infected in […] MDBK cells assessed as cell protection incubated for 72 hrs; assay type: functional, organism-based
Method in brief: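 Madin-Darby bovine kidney cells were infected with A/WSN/33 at 50 TCID50/well and incubated with compound at 37 °C in a CO2 incubator for 72 hr.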

[3] = Inhibition of Influenza virus Cap-dependent endonuclease; design: species or system Influenza A virus
[4] = Fraction unbound in rat serum; assay type: ADME, cell-free
Method in brief: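 Free fraction was measured in the presence of rat serum. Values are the mean of duplicate experiments.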

[5] = Clearance in iv dosed rat by LC/MS/MS analysis; assay type: ADME, organism-based; conditions: in vivo
Method in brief: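 Rats received a single intravenous dose, and plasma levels were quantified by LC/MS/MS to derive clearance. Values are the mean of duplicate experiments.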

Influenza A virus [6] = experiment: Antiviral activity against Influenza A virus (A/WSN/1933(H1N1)) infected in mouse assessed as reduction in viral titer in lung by measuring reduction in virus infectivity in MDCK cells at 5 mg/kg, po administered after 5 days of infection and measured after 24 hrs; assay type: functional, organism-based
Method in brief: (§1)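 Mice were inoculated with A/WSN/33 at 100 TCID50/mouse. Oral dosing was twice daily (BID), starting 5 days after infection. Lung virus titer (log TCID50/mL) was determined on MDCK cells 24 h after the first dose.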

Influenza A virus [7] = experiment: Antiviral activity against Influenza A virus (A/WSN/1933(H1N1)) infected in mouse assessed as reduction in viral titer in lung by measuring reduction in virus infectivity in MDCK cells at 0.4 to 10 mg/kg, po administered after 5 days of infection and measured after 24 hrs; assay type: functional, organism-based; conditions: dose mg/kg 0.4-10, time […]; method in brief: as §1

Compound | remaining at 0.5 h, 2 µM [1] [%] | EC50 (Influenza A virus [2]) [µM] | IC50 [3] [µM] | fraction unbound [4] | clearance [5] [L/h/kg] | Activity (Influenza A virus [6]) | Activity (Influenza A virus [7])
C[C@@H](N1CN([C@H]2c3cc(F)ccc3CSc3ccccc32)n2ccc(=O)c(O)c2C1=O)C(F)(F)F | 98.9 | 0.00468 | 0.0443 | 0.0129 | 1.28 | – | –
CC(C)N1CN(C2c3ccccc3CSc3ccccc32)n2ccc(=O)c(O)c2C1=O (racemic) | 72.6 | 0.0169 | – | 0.0768 | 1.96 | – | –
CC(C)N1CN(C(c2cccc(C(F)(F)F)c2)c2cccc(C(F)(F)F)c2)n2ccc(=O)c(O)c2C1=O | – | 0.386 | 0.456 | – | – | – | –
C[C@@H](N1CN([C@@H]2c3ccccc3CSc3ccccc32)n2ccc(=O)c(O)c2C1=O)C(F)(F)F | – | 0.131 | – | – | – | – | –
O=C1c2c(O)c(=O)ccn2N(C2c3ccccc3CSc3ccccc32)CN1C(CF)CF (centres undefined) | 84.9 | 0.0275 | 0.113 | – | 2.01 | – | –
C[C@@H](N1CN([C@H]2c3ccccc3CSc3cc(F)ccc32)n2ccc(=O)c(O)c2C1=O)C(F)(F)F | 93.9 | 0.0143 | – | 0.00807 | 0.804 | – | –
O=C1c2c(O)c(=O)ccn2N(C2c3ccccc3CSc3ccccc32)CN1C1CC1 (centres undefined) | 73.7 | 0.0137 | 0.035 | 0.0783 | 2.76 | – | –
C[C@@H](N1CN([C@H]2c3ccccc3CSc3c(Cl)cccc32)n2ccc(=O)c(O)c2C1=O)C(F)(F)F | 92.3 | 0.0135 | 0.0232 | 0.00329 | 0.407 | – | –
COc1cccc(C(c2cccc(OC)c2)N2CN(C(C)C)C(=O)c3c(O)c(=O)ccn32)c1 | – | 0.589 | 1.31 | – | – | – | –
CC(C)N1CN(C(c2ccccc2)c2ccccc2)n2ccc(=O)c(O)c2C1=O | – | 0.0816 | 0.286 | – | – | – | –
CC(C)N1CN(C2c3ccccc3CCc3ccccc32)n2ccc(=O)c(O)c2C1=O | – | 0.0201 | 0.0601 | – | – | – | –
CC(C)N1CN(C(c2cccc(Cl)c2)c2cccc(Cl)c2)n2ccc(=O)c(O)c2C1=O | – | 0.0658 | 0.23 | – | – | – | –
COCC(C)N1CN(C2c3ccccc3CSc3ccccc32)n2ccc(=O)c(O)c2C1=O (centres undefined) | 58.6 | 0.0207 | 0.0579 | 0.106 | 2.95 | – | –
CC(CN(C)C)N1CN(C2c3ccccc3CSc3ccccc32)n2ccc(=O)c(O)c2C1=O (centres undefined) | 76.4 | 0.0841 | – | – | 5.92 | – | –
Cc1ccccc1C(c1ccccc1)N1CN(C(C)C)C(=O)c2c(O)c(=O)ccn21 (centres undefined) | – | 0.0734 | 0.142 | – | – | – | –
C[C@@H](N1CN([C@H]2c3ccc(F)cc3CSc3ccccc32)n2ccc(=O)c(O)c2C1=O)C(F)(F)F | 95.3 | 0.00354 | 0.0123 | 0.00383 | 0.696 | – | –
C[C@@H](N1CN([C@@H]2c3ccccc3SCc3c(F)cccc32)n2ccc(=O)c(O)c2C1=O)C(F)(F)F | 91.8 | 0.00385 | 0.0125 | 0.00978 | 0.502 | – | –
CC(C)N1CN(C(c2ccccc2)c2ccccc2Cl)n2ccc(=O)c(O)c2C1=O (centres undefined) | – | 0.0778 | 0.21 | – | – | – | –
C[C@@H](N1CN([C@H]2c3ccccc3CSc3ccccc32)n2ccc(=O)c(O)c2C1=O)C(F)(F)F | 98.1 | 0.00469 | – | 0.0103 | 0.948 | – | –
CCOC(=O)C1=C[C@@H](OC(CC)CC)[C@H](NC(C)=O)[C@@H](N)C1 | – | – | – | – | – | Active | –
CC(C)N1CN(C2c3ccccc3COc3ccccc32)n2ccc(=O)c(O)c2C1=O (centres undefined) | – | 0.071 | – | – | – | – | –

Compound | remaining at 0.5 h, 2 µM [1] [%] | EC50 (Influenza A virus [2]) [µM] | IC50 [3] [µM] | fraction unbound [4] | clearance [5] [L/h/kg] | Activity (Influenza A virus [6]) | Activity (Influenza A virus [7])
CC(C)N1CN(C(c2ccccc2)c2cccc(Cl)c2)n2ccc(=O)c(O)c2C1=O (centres undefined) | – | 0.0759 | 0.101 | – | – | – | –
C[C@@H](N1CN([C@H]2c3ccccc3CSc3cccc(F)c32)n2ccc(=O)c(O)c2C1=O)C(F)(F)F | 97.4 | 0.0151 | 0.0371 | 0.0119 | 0.545 | – | –
Cc1ccc(C(c2ccc(C)cc2)N2CN(C(C)C)C(=O)c3c(O)c(=O)ccn32)cc1 | – | 0.44 | 0.394 | – | – | – | –
C[C@@H](N1CN([C@H]2c3ccccc3CSc3cc(Cl)ccc32)n2ccc(=O)c(O)c2C1=O)C(F)(F)F | 101 | 0.0212 | 0.0621 | 0.00303 | 0.732 | – | –
C[C@@H](N1CN([C@@H]2c3ccccc3SCc3c(Cl)cccc32)n2ccc(=O)c(O)c2C1=O)C(F)(F)F | 102 | 0.00304 | 0.03 | 0.00293 | 0.442 | – | –
[2H]C([2H])([2H])C([2H])(N1CN(C2c3ccccc3CSc3ccccc32)n2ccc(=O)c(O)c2C1=O)C([2H])([2H])[2H] (centres undefined) | 74.4 | 0.0117 | 0.0434 | 0.0601 | 2.35 | – | –
C[C@@H](N1CN([C@H]2c3ccccc3CSc3ccc(F)cc32)n2ccc(=O)c(O)c2C1=O)C(F)(F)F | 103 | 0.00816 | – | 0.00975 | 0.924 | – | –
C[C@@H](N1CN([C@H]2c3ccc(Cl)cc3CSc3ccccc32)n2ccc(=O)c(O)c2C1=O)C(F)(F)F | 96.1 | 0.0105 | 0.00699 | 0.00117 | 0.342 | – | –
C[C@@H](N1CN([C@H]2c3cc(Cl)ccc3CSc3ccccc32)n2ccc(=O)c(O)c2C1=O)C(F)(F)F | 94.1 | 0.00421 | – | 0.00514 | 0.744 | – | –
C[C@@H](N1CN([C@H]2c3ccccc3SCc3cccc(Cl)c32)n2ccc(=O)c(O)c2C1=O)C(F)(F)F | 93.3 | 0.00352 | 0.00995 | 0.0179 | 1.18 | – | –
C[C@H](N1CN([C@H]2c3ccccc3CSc3ccccc32)n2ccc(=O)c(O)c2C1=O)C(F)(F)F | 79.8 | 0.0186 | – | – | – | – | –
Cc1cccc(C(c2ccccc2)N2CN(C(C)C)C(=O)c3c(O)c(=O)ccn32)c1 (centres undefined) | – | 0.219 | 0.276 | – | – | – | –
CC(C)N1CN(C(c2ccccc2)c2ccc(Cl)cc2)n2ccc(=O)c(O)c2C1=O (centres undefined) | – | 0.094 | 0.291 | – | – | – | –
C[C@@H](N1CN([C@H]2c3ccccc3CSc3cccc(Cl)c32)n2ccc(=O)c(O)c2C1=O)C(F)(F)F | 85.4 | 0.0188 | 0.0762 | 0.00589 | 0.612 | – | –
CC(C)N1CN(C(c2ccccc2Cl)c2ccccc2Cl)n2ccc(=O)c(O)c2C1=O | – | 0.0482 | 0.037 | – | – | – | –
C[C@@H](N1CN([C@H]2c3ccccc3CSc3c(F)cccc32)n2ccc(=O)c(O)c2C1=O)C(F)(F)F | 95.6 | 0.00341 | – | 0.00574 | 0.618 | – | –
C[C@@H](N1CN([C@@H]2c3ccccc3SCc3c2ccc(F)c3F)n2ccc(=O)c(O)c2C1=O)C(F)(F)F | 81.1 | 0.00428 | 0.00557 | 0.00411 | 0.66 | – | Active
C[C@@H](N1CN([C@@H]2c3ccccc3SCc3cccc(F)c32)n2ccc(=O)c(O)c2C1=O)C(F)(F)F | 102 | 0.00375 | 0.0318 | 0.012 | 1.08 | – | –
C[C@H](N1CN([C@@H]2c3ccccc3CSc3ccccc32)n2ccc(=O)c(O)c2C1=O)C(F)(F)F | – | 0.0217 | – | – | – | – | –
C[C@@H](N1CN([C@H]2c3ccccc3CSc3ccc(Cl)cc32)n2ccc(=O)c(O)c2C1=O)C(F)(F)F | – | 0.0708 | 0.0249 | – | – | – | –
